In ChEMBL document CHEMBL4422671, “New Quinolylnitrones for Stroke Therapy: Antioxidant and Neuroprotective ( Z)- N- tert-Butyl-1-(2-chloro-6-methoxyquinolin-3-yl)methanimine Oxide as a New Lead-Compound for Ischemic Stroke Treatment” (J Med Chem, 2019):
Activity calls are given as the source filed them. The rule behind the calls is not given here.

Experiments:
[1] = Antioxidant activity assessed as ABTS radical cation scavenging activity by measuring trolox equivalents at 10 uL after 1 min; assay type: functional
Outline: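 ABTS radical cation made from 2 mM aqueous ABTS plus 0.17 mM potassium persulfate in 20 mM phosphate buffer pH 7.4, kept 12–16 h dark at rt. Diluted with ethanol to A734 0.70, then mixed with 10 μL compound from 10 mM stock. Absorbance read at rt 1 min after mixing. Trolox as standard.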

Mus musculus [2] = assay: Neuroprotective activity in C57BL/6 mouse model of transient middle cerebral artery occlusion-induced ttransient focal cerebral ischemia assessed decrease in motor deficit at 2 mg/kg, ip measured after 24 hrs post dose by grip strength Test; assay type: functional, organism-based
Outline: (§1)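 Male C57BL/6 mice (9–12 weeks) under isoflurane. Distal MCA compressed 60 min with a needle, occlusion confirmed by laser-Doppler; buprenorphine given sc. Compound given ip at reperfusion onset. Grip strength recorded at 24 and 48 h versus presurgery. Infarct area/volume measured at 48 h from TTC-stained 1 mm coronal sections. n = 8 per group.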

[3] = Antiinflammatory activity assessed as NO release at 100 uM after 60 mins in presence of L-cysteine by Griess reagent-based relative to control; assay type: functional
Outline: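 NO-release test: compound at 100 μM final (from DMSO) in 50 mM phosphate buffer pH 7.4 containing 1 mM L-cysteine, 60 min at 37 °C. Reaction mixture then treated with Griess reagent, left 10 min at rt, absorbance read at 540 nm. Sodium nitroprusside as standard. Mean of three to four determinations.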

[4] = (§2) Cytotoxicity in oxygen-glucose deprivation-induced Sprague-Dawley rat primary neuronal cells assessed as reduction in cell viability at 250 uM pretreated for 24 hrs followed by OGD challenge for 4 hrs and measured after 24 hrs of recovery period post OGD measured by MTT assay; assay type: cell-based; settings: primary neuron
Outline: (§3)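 Rat cortical neuron cultures (E16–17 Sprague-Dawley, 6–7 days in vitro) treated with compound (1–250 µM range) 24 h before 4 h OGD at <0.1% O2, 37 °C. Cells then recovered 24 h under normoxia with glucose. Viability by MTT absorbance at 595/690 nm, relative to untreated control.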

[5] = Neuroprotective activity against oxygen-glucose deprivation-induced cell death in Sprague-Dawley rat primary neuronal cells assessed as cell viability at 250 uM treated at onset of recovery period and measured at 24 hrs of recovery by MTT assay relative to control; assay type: functional; settings: Primary neuron, read-out: Activity
Outline: (§4)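 Rat cortical neurons from E16–17 Sprague-Dawley embryos, used at 6–7 days in serum-free medium. OGD: glucose-free medium bubbled with 95% N2/5% CO2, <0.1% O2, 6.5% CO2, 37 °C, 4 h. Compound added at start of 24 h normoxic recovery. Viability by MTT (0.2 mg/mL, 1.5 h), lysis with HCl/SDS, read at 595/690 nm, relative to 100% control. Four to eight culture batches, each in quadruplicate.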

[6] = Neuroprotective activity against oxygen-glucose deprivation-induced cell death in Sprague-Dawley rat primary neuronal cells assessed as cell viability at 10 uM treated at onset of recovery period and measured at 24 hrs of recovery by MTT assay relative to control; assay type: functional; settings: Primary neuron, read-out: Activity; outline: as §4
[7] = Antioxidant activity assessed as DPPH free radical scavenging activity at 0.1 mM measured after 20 to 60 mins; assay type: functional
Outline: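 DPPH 0.1 mM in absolute ethanol with compound at 0.1 mM final (from DMSO). Absorbance at 517 nm recorded after 20 and 60 min at rt. NDGA as standard.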

Mus musculus [8] = assay: Neuroprotective activity in C57BL/6 mouse model of transient middle cerebral artery occlusion-induced ttransient focal cerebral ischemia assessed decrease in size of ischemic lesion at 2 mg/kg, ip measured after 48 hrs post dose relative to control; assay type: functional; design: scale not given: the % may be the effect or the level left; outline: as §1
Mus musculus [9] = assay: (§5) Neuroprotective activity in C57BL/6 mouse model of ischemia-induced cerebral ischemia model assessed reduction in neuronal cell death in cortical region at 1.5 mg/kg, ip administered at onset of reperfusion period and measured at 5 days reperfusion post ischemia by Fluoro-Jade-staining assay based relative to control; assay type: functional; design: scale not given: the % may be the effect or the level left
[10] = Antioxidant activity assessed as hydroxyl radical scavenging activity at 0.1 mM measured after 30 mins; assay type: functional
Outline: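 Hydroxyl radicals from Fe3+/ascorbic acid: EDTA 0.1 mM, Fe3+ 167 μM, DMSO 33 mM, compound 0.1 mM and ascorbic acid 10 mM in 50 mM phosphate buffer pH 7.4. Incubated 37 °C for 30 min, stopped with 17% w/v TCA. Read-out is inhibition of formaldehyde formation, given as % scavenging. Trolox as reference.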

[11] = Antioxidant activity assessed as superoxide anion scavenging activity at 0.1 mM pH 7.4 after 10 mins by NBT assay; assay type: functional
Outline: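 Superoxide generated by xanthine/xanthine oxidase (0.07 U/mL) in 0.1 M phosphate buffer pH 7.4 containing NBT and compound at 0.1 mM final. After 10 min at rt, absorbance read at 560 nm. Caffeic acid as standard.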

Rattus norvegicus = assay: Antiinflammatory activity in Fisher 344 rat model of carrageenan-induced edema assessed as inhibition of carrageenan-induced paw edema at 0.01 mmol/kg, ip dosed simultaneously with carrageenan injection relative to control; assay type: functional; settings: Fisher 344, ip
Outline: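 Fisher 344 rats (150–200 g), both sexes. Edema was induced by intradermal injection of 0.1 mL 2% carrageenan in water into the right hind paw. Compound was suspended in water with a few drops of Tween 80. Rats were euthanized 3.5 h later. The injected-minus-uninjected paw weight difference was compared with water or Tween-water controls as % inhibition. Mean of two experiments, n = 6 each.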

Primary neuron [12] = assay: as §2, with “Neuroprotective activity against” for “Cytotoxicity in”, “deprivation-induced cell death in” for “deprivation-induced”, “increase” for “reduction”, “10” for “250”; assay type: functional, cell-based; outline: as §3
[13] = Antioxidant activity assessed as inhibition of linoleic acid peroxidation activity at 10 uL; assay type: functional; design: scale not given: the % may be the effect or the level left
Outline: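 AAPH-initiated peroxidation of sodium linoleate dispersion (16 mM, 10 μL) in 0.05 M phosphate buffer pH 7.4 at 37 °C under air. Initiator was 50 μL of 40 mM AAPH, with 10 μL compound added. Conjugated diene hydroperoxide followed at 234 nm. Trolox as reference.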

Mus musculus [14] = assay: Neuroprotective activity in C57BL/6 mouse model of ischemia-induced cerebral ischemia model assessed reduction in neurodeficit score at 1.5 mg/kg, ip administered at onset of reperfusion period and measured at 5 days reperfusion post ischemia; assay type: functional, organism-based
Primary neuron [15] = assay: Neuroprotective activity against oxygen-glucose deprivation-induced ischemia in Sprague-Dawley rat primary neuronal cells assessed as reduction in lipid peroxidation at 10 to 250 uM measured after 4 hrs of recovery post OGD by fluorometric assay; assay type: functional, cell-based
Mus musculus [16] = assay: Neuroprotective activity in C57BL/6 mouse model of ischemia-induced cerebral ischemia model assessed as reduction in apoptosis in cortical region at 1.5 mg/kg, ip administered at onset of reperfusion period and measured at 5 days reperfusion post ischemia by TUNNEL assay relative to control; assay type: functional; design: scale not given: the % may be the effect or the level left
[17] = Neuroprotective activity against oxygen-glucose deprivation-induced cell death in Sprague-Dawley rat primary neuronal cells assessed as cell viability at 100 uM treated at onset of recovery period and measured at 24 hrs of recovery by MTT assay relative to control; assay type: functional; settings: Primary neuron, read-out: Activity; outline: as §4
Mus musculus [18] = assay: as §5, with “hippocampal CA1” for “cortical”; assay type: functional; design: scale not given: the % may be the effect or the level left
Mus musculus [19] = assay: Neuroprotective activity in C57BL/6 mouse model of transient middle cerebral artery occlusion-induced ttransient focal cerebral ischemia assessed decrease in motor deficit at 1.5 to 2 mg/kg, ip measured after 48 hrs post dose by grip strength Test; assay type: functional, organism-based; outline: as §1
Primary neuron [20] = assay: Neuroprotective activity against oxygen-glucose deprivation-induced ischemia in Sprague-Dawley rat primary neuronal cells assessed as reduction in ROS generation at 10 to 250 uM measured after 2 hrs of recovery post OGD by fluorometric assay; assay type: functional, cell-based
Outline: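 Primary rat cortical neurons exposed to 4 h OGD; compound added at onset of recovery together with a cell-permeable ROS probe. Fluorescence (ex 490/em 535 nm) read after 2 h recovery and expressed as % of control. Mean of four independent experiments.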

Mus musculus [21] = assay: Neuroprotective activity in C57BL/6 mouse model of transient middle cerebral artery occlusion-induced ttransient focal cerebral ischemia assessed decrease in motor deficit by measuring improvement in grip strength at 1.5 to 2 mg/kg, ip measured after 48 hrs post dose by grip strength Test; assay type: functional; design: scale not given: the % may be the effect or the level left; outline: as §1
Mus musculus [22] = assay: Neuroprotective activity in C57BL/6 mouse model of ischemia-induced cerebral ischemia model assessed as reduction in apoptosis in hippocampal CA1 region at 1.5 mg/kg, ip administered at onset of reperfusion period and measured at 5 days reperfusion post ischemia by TUNNEL assay relative to control; assay type: functional; design: scale not given: the % may be the effect or the level left
[23] = target: Lipoxygenase (Glycine max) (UniProt Q39829); assay: Inhibition of soybean lipoxygenase at 1 to 100 uM using sodium linoleate as substrate by UV-based analysis relative to control
Outline: (§6)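 Soybean lipoxygenase (enzyme 1/9 ×10⁻⁴ w/v in saline) incubated at rt with 0.1 mM sodium linoleate and compound in DMSO, at several concentrations from 1 to 100 µM diluted from 10 mM stock. Conversion to 13-hydroperoxylinoleic acid recorded at 234 nm; IC50 derived. NDGA as reference inhibitor.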

Mus musculus [24] = assay: Neuroprotective activity in C57BL/6 mouse model of transient middle cerebral artery occlusion-induced ttransient focal cerebral ischemia assessed decrease in size of ischemic lesion at 40 mg/kg, ip measured after 48 hrs post dose relative to control; assay type: functional, organism-based
Mus musculus [25] = assay: Neuroprotective activity in C57BL/6 mouse model of transient middle cerebral artery occlusion-induced ttransient focal cerebral ischemia assessed decrease in motor deficit by measuring improvement in grip strength at 40 mg/kg, ip measured after 48 hrs post dose by grip strength Test; assay type: functional; design: scale not given: the % may be the effect or the level left
Mus musculus [26] = assay: as §5, with “40” for “1.5”; assay type: functional, organism-based
Mus musculus [27] = assay: Neuroprotective activity in C57BL/6 mouse model of ischemia-induced cerebral ischemia model assessed as reduction in apoptosis in hippocampal CA1 region at 40 mg/kg, ip administered at onset of reperfusion period and measured at 5 days reperfusion post ischemia by TUNNEL assay relative to control; assay type: functional, organism-based
Lipoxygenase = Lipoxygenase (Glycine max, UniProt Q39829); assay: Inhibition of soybean lipoxygenase using sodium linoleate as substrate by UV-based analysis; outline: as §6
Mus musculus [28] = assay: Neuroprotective activity in C57BL/6 mouse model of ischemia-induced cerebral ischemia model assessed as reduction in apoptosis in cortical region at 40 mg/kg, ip administered at onset of reperfusion period and measured at 5 days reperfusion post ischemia by TUNNEL assay relative to control; assay type: functional, organism-based
Mus musculus [29] = assay: Neuroprotective activity in C57BL/6 mouse model of ischemia-induced cerebral ischemia model assessed reduction in neurodeficit score at 40 mg/kg, ip administered at onset of reperfusion period and measured at 5 days reperfusion post ischemia; assay type: functional, organism-based
Mus musculus [30] = assay: as §5, with “hippocampal CA1” for “cortical”, “40” for “1.5”; assay type: functional, organism-based

For `COc1ccc2nc(Cl)c(/C=[N+](\[O-])C(C)(C)C)cc2c1`, the Activity [1] was 7%, the Activity (Mus musculus [2]) was “Active” and the Activity [3] was 3%. For the same molecule, the Activity [4] was “Toxic”, the viability at 250 µM [5] was 65.9% and the viability at 10 µM [6] was 52%. It also gave an Activity [7] of 4%, an Activity (Mus musculus [8]) of 44% and an Activity (Mus musculus [9]) of 90%. The Activity [10] was 100%, the Activity [11] was 5% and the inhibition in vivo at 10 µmol/kg (Rattus norvegicus) was 48.5%. For the same molecule, the Activity (Primary neuron [12]) was “Active”, the Activity [13] was 22% and the Activity (Mus musculus [14]) was “Active”. For the same molecule, the Activity (Primary neuron [15]) was “Active”, the Activity (Mus musculus [16]) was 84% and the viability at 100 µM [17] was 77.1%. The Activity (Mus musculus [18]) was 33%, the Activity (Mus musculus [19]) was “Active” and the Activity (Primary neuron [20]) was “Active”. For the same molecule, the Activity (Mus musculus [21]) was 11.8%, the Activity (Mus musculus [22]) was 39% and the inhibition [23] was 29%.
In the case of `CC(C)(C)/[N+]([O-])=C/c1ccc(S(=O)(=O)[O-])cc1S(=O)(=O)[O-].[Na+].[Na+]`, the Activity [1] is reported as “inactive”, the Activity [3] is reported as 1% and the Activity (Mus musculus [24]) is reported as “inactive”. For the same molecule, the viability at 250 µM [5] was 52.9%, the Activity [7] was “inactive” and the Activity (Mus musculus [25]) was 20.7%. The Activity (Mus musculus [26]) was “inactive”, the Activity (Mus musculus [27]) was “inactive” and the IC50 (Lipoxygenase) was 57.5 µM. The Activity (Mus musculus [28]) was “inactive”, the Activity [10] was 94% and the Activity (Mus musculus [29]) was “Active”. For the same molecule, the Activity [11] was “inactive”, the Activity [13] was “inactive” and the Activity (Mus musculus [30]) was “inactive”.
